From paper PMC8026699 (Cancer research, 2021)

Legend:
A7C11 tumors = test: A7C11 tumor growth in mice; format: in vivo, mouse; settings: A7C11 (ACSS2 low) tumors
Procedure, shortened: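 Parental or CRISPR-Cas9 sgAcss2 cells (lentiviral, blasticidin-selected pools) implanted subcutaneously into 5–6-week-old female NSG mice in PBS:Matrigel: A7C11 at 5×10^5, Brpkp110 at 5×10^5. Calipers read tumors three times weekly. Volume = (L × W²)/2, L being the longer measurement; not blinded.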

ACSS1 in BT474 cells = test: 13C2-acetate labeling of citrate in BT474 cells; format: cell-based, human
Procedure, shortened: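 Cells grown 24 h in serum-like modified Eagle's medium (SMEM) with 0.1 mM uniformly labeled 13C2-acetate. Conditions were normoxia with 10% dialyzed FBS (N10) or 1% O2 hypoxia with 1% dialyzed FBS (H1). Vehicle or test compound present. Cells washed in ice-cold PBS and extracted with methanol/acetonitrile/water (5:3:2) at 4°C for 5 min. Cleared extracts analysed by HILIC LC-MS on a Q Exactive HF-X.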

A7C11 cells = test: 13C2-acetate labeling of palmitate in A7C11 cells; format: cell-based, mouse; settings: A7C11, N10 and H1, 24 hr, 100 μM 13C2-acetate
Procedure, shortened: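 Cells labeled 24 h with 100 μM 13C2-acetate in SMEM under N10 (normoxia, 10% dialyzed FBS) or H1 (1% O2, 1% dialyzed FBS). Vehicle or test compound present; for BT474 in H1, a 10-fold dilution series. Lipids extracted with methanol/chloroform/PBS, saponified in 0.3 M KOH/90% methanol at 70°C for 1 h, then hexane-extracted. Palmitate labeling read by C18 reverse-phase LC-MS. n = 3, mean ± S.D.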

SKBr3 cells = test: 13C2-acetate labeling of palmitate in SKBr3 cells; format: cell-based, human; settings: SKBr3, 100 μM 13C2-acetate, 24 hr, N10 and H1 conditions
Procedure, shortened: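 SKBr3 cells were grown 24 h in serum-like modified Eagle's medium with 100 μM 13C2-acetate, either in N10 (normoxia, 10% dialyzed FBS) or H1 (1% O2, 1% dialyzed FBS), with vehicle or test compound. Lipids were extracted with methanol/chloroform/PBS, saponified in 0.3 M KOH in 90% methanol at 70°C for 1 h, then hexane-extracted. Palmitate labeling was measured by C18 LC-MS; mean ± S.D., n = 3.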

recombinant human ACSS1 = biological target: T1, recombinant human ACSS1 (Homo sapiens, UniProt Q9NUB1); test: TranScreener AMP biochemical assay of ACSS1 activity; settings: regardless of the substrate (acetate or propionate)
T1 sequence (Q9NUB1 38-689): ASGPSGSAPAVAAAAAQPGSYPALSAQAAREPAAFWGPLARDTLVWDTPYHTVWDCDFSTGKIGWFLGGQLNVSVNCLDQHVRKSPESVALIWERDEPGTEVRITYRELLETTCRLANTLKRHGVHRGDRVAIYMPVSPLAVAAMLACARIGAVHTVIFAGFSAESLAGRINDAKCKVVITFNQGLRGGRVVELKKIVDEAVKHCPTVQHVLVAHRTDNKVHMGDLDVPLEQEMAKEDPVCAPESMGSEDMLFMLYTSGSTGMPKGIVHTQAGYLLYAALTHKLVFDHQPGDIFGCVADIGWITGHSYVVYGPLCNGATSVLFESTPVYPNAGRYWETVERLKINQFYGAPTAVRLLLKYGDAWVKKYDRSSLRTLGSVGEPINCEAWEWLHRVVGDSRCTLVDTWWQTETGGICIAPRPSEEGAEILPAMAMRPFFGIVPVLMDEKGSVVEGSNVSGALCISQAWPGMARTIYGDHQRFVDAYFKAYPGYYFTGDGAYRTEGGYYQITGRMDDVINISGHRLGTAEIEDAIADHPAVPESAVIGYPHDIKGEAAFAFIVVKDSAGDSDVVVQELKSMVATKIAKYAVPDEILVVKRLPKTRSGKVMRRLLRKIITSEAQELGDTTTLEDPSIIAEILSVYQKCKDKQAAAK
Procedure, shortened: (§1)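 Test compound was serially diluted in DMSO and added to ACSS1 (2 nM) or ACSS3 (25 nM). Acetate reaction: HEPES pH 7.4 buffer with 140 mM NaCl; final 5 mM acetate, 50 μM ATP, 5 μM CoA. Propionate reaction: HEPES/KCl/CHAPS buffer; final 5 mM propionate, 10 μM ATP, 100 μM CoA. Incubation 120 min, then AMP detected by terbium-antibody/tracer TR-FRET after 30 min. Percent inhibition was set against no-enzyme and DMSO controls.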

recombinant human ACSS3 = biological target: T2, recombinant human ACSS3 (Homo sapiens, UniProt Q9H6R3); test: TranScreener AMP biochemical assay of ACSS3 activity; settings: regardless of the substrate (acetate or propionate)
T2 sequence (Q9H6R3 30-686): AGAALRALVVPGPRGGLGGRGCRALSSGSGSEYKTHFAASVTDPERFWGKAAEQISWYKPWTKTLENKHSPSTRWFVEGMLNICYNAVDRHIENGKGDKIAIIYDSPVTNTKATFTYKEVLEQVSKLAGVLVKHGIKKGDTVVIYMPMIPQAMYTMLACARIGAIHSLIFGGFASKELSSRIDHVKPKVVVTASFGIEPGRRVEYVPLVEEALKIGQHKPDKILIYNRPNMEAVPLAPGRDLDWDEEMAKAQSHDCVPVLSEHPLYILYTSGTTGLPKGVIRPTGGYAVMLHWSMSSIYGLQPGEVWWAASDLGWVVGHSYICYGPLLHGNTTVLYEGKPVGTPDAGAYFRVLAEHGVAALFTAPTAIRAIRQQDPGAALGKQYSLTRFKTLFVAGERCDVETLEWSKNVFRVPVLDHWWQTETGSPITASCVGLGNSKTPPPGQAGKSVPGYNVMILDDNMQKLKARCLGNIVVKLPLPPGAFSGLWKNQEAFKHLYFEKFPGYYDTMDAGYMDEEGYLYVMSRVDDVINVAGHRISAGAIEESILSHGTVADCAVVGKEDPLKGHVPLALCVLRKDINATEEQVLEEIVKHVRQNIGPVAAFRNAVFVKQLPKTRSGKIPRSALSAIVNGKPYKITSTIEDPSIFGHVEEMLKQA
Procedure, shortened: as §1

BT474 cells = test: Growth of BT474 cells; format: cell-based, human; settings: BT474, 10 μM, 72 hours, H1 conditions, 200 μM sodium acetate
Brpkp110 tumors = test: Brpkp110 tumor growth in NSG mice; format: in vivo, mouse
Procedure, shortened: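 Brpkp110 cells (5×10^5 in PBS:Matrigel) implanted subcutaneously in 5–6-week-old female NSG mice, then randomized. Daily dosing: vehicle (10% DMSO, 20% solutol, 70% water with 0.5% Tween20) or 100 mg/kg test compound. Volume (L × W²)/2 from calipers thrice weekly. Resected tumors: formalin-fixed, paraffin-embedded, citrate steam retrieval, H2O2 block, Ki67 antibody, DAB with hematoxylin counterstain.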

## CCn1c(C(O)(c2ccccc2)c2ccccc2)nc2ccc(C(=O)NC[C@@H](C)O)cc21 [VY-3-135, (R)-1-ethyl-2-(hydroxydiphenylmethyl)-N-(2-hydroxypropyl)-1H-benzo[d]imidazole-6-carboxamide]
A7C11 tumors
  tumor growth: but not WHIM12 and A7C11 tumors
ACSS1 in BT474 cells; BT474, H1 conditions, 24 hr
  13C2-acetate labeling of citrate: did not decrease
ACSS1 in BT474 cells; BT474, hypoxia and low serum stressed cells
  M+2 citrate (acetate contribution to the TCA cycle): increased M+2 citrate
A7C11 cells
  acetate dependent labeling of palmitate by 13C2-acetate: efficiently blocked
SKBr3 cells
  fatty acid (palmitate) synthesis from 13C2-acetate: completely blocked fatty acid synthesis from acetate
Recombinant human ACSS1
  inhibitory activity towards ACSS1: neither VY-3-249 nor VY-3-135 displayed any inhibitory activity
Recombinant human ACSS3
  inhibitory activity towards ACSS3: neither VY-3-249 nor VY-3-135 displayed any inhibitory activity
BT474 cells
  cell growth: modest growth inhibition
Brpkp110 tumors; Brpkp110 (ACSS2 high), 100 mpk daily IP
  tumor growth: marked inhibition
Brpkp110 tumors; Brpkp110 tumors
  Ki67 staining of tumors (proliferation): less proliferative
